According to ChEMBL document CHEMBL3608234, “Synthesis and antiviral evaluation of a novel series of homoserine-based inhibitors of the hepatitis C virus NS3/4A serine protease” (Bioorg Med Chem Lett, 2015):

Columns and labels:
[1] = Cytotoxicity against human GS4.1 cells assessed as induction of cell death; assay type: cell-based
Outline: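 GS4.1 cells (Huh-7 with Con1 subgenomic replicon); CC50 taken as concentration giving 50% cell death, from death versus concentration data relative to blank control.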

[2] = Inhibition of full length HCV 1b Con1 NS3/4A protease using HiLyte Fluor 610 peptide substrate by biochemical FRET assay; set-up: species or system Hepatitis C virus (isolate Con1)
Outline: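 Fluorescence (FRET) protease assay on full-length genotype 1b Con1 HCV NS3/4A with HiLyte Fluor 610 peptide substrate; IC50 from percent inhibition versus concentration by four-parameter sigmoidal non-linear regression.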

Hepatitis C virus = assay: Antiviral activity against HCV Con1 infected in human GS4.1 cells containing HCV Con1 subgenomic replicon assessed as reduction in NS5A protein expression by ELISA method; assay type: functional, cell-based, Hepacivirus hominis; conditions: genotype 1b Con1
Outline: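 Huh-7 cells carrying HCV Con1 subgenomic replicon (GS4.1); replication followed as NS5A protein expression by ELISA; EC50 from 50% inhibition versus concentration data fitted by four-parameter sigmoidal non-linear regression.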

[3] = Intrinsic clearance in rat liver microsomes incubated for 2 hrs; assay type: ADME; conditions: read-out: CLH
Hepatocyte = assay: Clearance in rat cryopreserved hepatocytes incubated for 2 hrs; assay type: ADME, cell-based
[4] = Clearance in rat liver S9 fraction incubated for 2 hrs; assay type: ADME, subcellular; conditions: read-out: CLH
Outline: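 Rat liver S9 fraction incubation for 2 h; mean clearance from n = 2.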

[5] = Intrinsic clearance in Cynomologus monkey liver microsomes incubated for 2 hrs; assay type: ADME, Macaca fascicularis; conditions: cynomolgus monkey, read-out: CLH
[6] = Intrinsic clearance in human liver microsomes incubated for 2 hrs; assay type: ADME; conditions: read-out: CLH
[7] = Intrinsic clearance in dog liver microsomes incubated for 2 hrs; assay type: ADME, Canis lupus familiaris; conditions: read-out: CLH

| SMILES | IC50 [2] [nM] | EC50 (Hepatitis C virus) [nM] | microsomal CLint [3] [µL/min/mg] | CLH (Hepatocyte) [µL/min/mg] | microsomal CLint [4] [µL/min/mg] | microsomal CLint [5] [µL/min/mg] | microsomal CLint [6] [µL/min/mg] | microsomal CLint [7] [µL/min/mg] | CC50 [1] [µM] |
| --- | --- | --- | --- | --- | --- | --- | --- | --- | --- |
| COc1ccc2c(OCC[C@@H]3NC(=O)N(C)CCCC/C=C\[C@@H]4C[C@@]4(C(=O)NS(=O)(=O)N4CCC(F)(F)C4)NC3=O)cc(-c3nc(C(C)C)cs3)nc2c1Cl | 165 | > 750 | – | – | – | – | – | – | 37.6 |
| COc1ccc2c(OCC[C@@H]3NC(=O)N(C)CCCC/C=C\[C@@H]4C[C@@]4(C(=O)NS(=O)(=O)C4(C#N)CC4)NC3=O)cc(-c3nc(C(C)C)cs3)nc2c1Cl | 14.4 | > 750 | – | – | – | – | – | – | > 75 |
| COc1ccc2c(OCC[C@@H]3NC(=O)N(C)CCCC/C=C\[C@@H]4C[C@@]4(C(=O)NS(=O)(=O)C4CC4)NC3=O)cc(-c3nc(C(C)C)cs3)nc2c1Cl | 1.7 | 76.5 | 36.6 | 19.1 | 8.9 | 124 | 263 | 25 | 40.4 |
| C#CC1(S(=O)(=O)NC(=O)[C@@]23C[C@H]2/C=C\CCCCN(C)C(=O)N[C@@H](CCOc2cc(-c4nc(C(C)C)cs4)nc4c(Cl)c(OC)ccc24)C(=O)N3)CC1 | 0.7 | 28.9 | – | – | – | – | – | – | 26.3 |
| COc1ccc2c(OCC[C@@H]3NC(=O)N(C)CCCC/C=C\[C@@H]4C[C@@]4(C(=O)NS(=O)(=O)N4CCC[C@H]4C#N)NC3=O)cc(-c3nc(C(C)C)cs3)nc2c1Cl | 264 | > 750 | – | – | – | – | – | – | 28.3 |
| COc1ccc2c(OCC[C@@H]3NC(=O)N(C)CCCC/C=C\[C@@H]4C[C@@]4(C(=O)NS(=O)(=O)C4(C)CC4)NC3=O)cc(-c3cc(C(F)(F)F)nn3C)nc2c1C | 1 | 440 | – | – | – | – | – | – | 34.5 |
| COc1ccc2c(OCC[C@@H]3NC(=O)N(C)CCCC/C=C\[C@@H]4C[C@@]4(C(=O)NS(=O)(=O)C4(C)CC4)NC3=O)cc(-n3ccc(C(F)(F)F)n3)nc2c1C | 1.8 | 35 | 14.4 | – | – | – | – | – | 45.8 |
| COc1ccc2c(OCC[C@@H]3NC(=O)N(C)CCCC/C=C\[C@@H]4C[C@@]4(C(=O)NS(=O)(=O)C4CC4)NC3=O)cc(-c3nc(C(C)C)cs3)nc2c1F | 9.6 | 1490 | – | – | – | – | – | – | > 75 |
| COc1ccc2c(OCC[C@@H]3NC(=O)N(C)CCCC/C=C\[C@@H]4C[C@@]4(C(=O)NS(=O)(=O)C4(C)CC4)NC3=O)cc(-c3csc(NC(C)C)n3)nc2c1 | 1.2 | 1040 | – | – | – | – | – | – | 37.4 |

The next lines start with results.

| IC50 [2] [nM] | EC50 (Hepatitis C virus) [nM] | microsomal CLint [3] [µL/min/mg] | CLH (Hepatocyte) [µL/min/mg] | microsomal CLint [4] [µL/min/mg] | microsomal CLint [5] [µL/min/mg] | microsomal CLint [6] [µL/min/mg] | microsomal CLint [7] [µL/min/mg] | SMILES | CC50 [1] [µM] |
| --- | --- | --- | --- | --- | --- | --- | --- | --- | --- |
| 8 | 555 | – | – | – | – | – | – | COc1ccc2c(OCC[C@@H]3NC(=O)N(C)CCCC/C=C\[C@@H]4C[C@@]4(C(=O)NS(=O)(=O)C4(C)CC4)NC3=O)cc(-c3nc(C(C)C)cs3)nc2c1F | 57.1 |
| 0.9 | 44 | 155 | – | – | – | – | – | COc1ccc2c(OCC[C@@H]3NC(=O)N(C)CCCC/C=C\[C@@H]4C[C@@]4(C(=O)NS(=O)(=O)C4(C)CC4)NC3=O)cc(-c3nc(C(C)C)cs3)nc2c1 | 6.5 |
| 0.6 | 20.5 | 16.5 | – | – | – | – | – | COc1ccc2c(OCC[C@@H]3NC(=O)N(C)CCCC/C=C\[C@@H]4C[C@@]4(C(=O)NS(=O)(=O)C4(C)CC4)NC3=O)cc(-c3nc(C(C)C)cs3)nc2c1Br | 28.3 |
| 2.3 | 85 | 9.3 | – | – | – | – | – | COc1ccc2c(OCC[C@@H]3NC(=O)N(C)CCCC/C=C\[C@@H]4C[C@@]4(C(=O)NS(=O)(=O)C4(C)CC4)NC3=O)cc(-c3nc(C(C)C)cs3)nc2c1C | 31.9 |
